Results on six compounds are retold here after ChEMBL document CHEMBL1132569.

The structures appear in SMILES notation.

For test [1], the target named is T1, Muscarinic acetylcholine receptor M4 (Homo sapiens) (UniProt P08173).
T1 sequence (whole entry): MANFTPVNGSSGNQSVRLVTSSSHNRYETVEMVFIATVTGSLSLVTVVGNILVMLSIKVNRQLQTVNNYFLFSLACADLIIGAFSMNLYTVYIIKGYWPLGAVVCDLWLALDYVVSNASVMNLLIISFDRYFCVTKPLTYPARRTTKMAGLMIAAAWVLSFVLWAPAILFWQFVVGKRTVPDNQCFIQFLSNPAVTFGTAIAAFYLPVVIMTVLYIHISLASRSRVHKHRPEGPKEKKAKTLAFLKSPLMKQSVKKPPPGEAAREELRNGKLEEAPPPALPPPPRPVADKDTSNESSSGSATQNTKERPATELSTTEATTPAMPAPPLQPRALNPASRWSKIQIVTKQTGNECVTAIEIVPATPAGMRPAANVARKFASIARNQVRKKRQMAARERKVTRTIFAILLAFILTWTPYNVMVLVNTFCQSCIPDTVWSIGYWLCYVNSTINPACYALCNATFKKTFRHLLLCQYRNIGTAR
In words: Binding affinity at the NMS liganded human muscarinic acetylcholine receptor M4 was estimated as log affinity (log1/M). In short, it runs like this:
(§1)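 Equilibrium runs were ≥2 h with 2 × 10⁻⁴ M GTP and 0.1–0.7 nM ³H-NMS. Nonspecific binding was defined with 10⁻⁶ M QNB, and bound ligand was filtered and counted. Log affinities came from semiquantitative plus off-rate, quantitative equilibrium, or nonequilibrium assays, fitted by nonlinear least squares to the allosteric ternary complex model.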

For test [2], the target named is T2, Muscarinic acetylcholine receptor M5 (Homo sapiens) (UniProt P08912).
T2 sequence (whole entry): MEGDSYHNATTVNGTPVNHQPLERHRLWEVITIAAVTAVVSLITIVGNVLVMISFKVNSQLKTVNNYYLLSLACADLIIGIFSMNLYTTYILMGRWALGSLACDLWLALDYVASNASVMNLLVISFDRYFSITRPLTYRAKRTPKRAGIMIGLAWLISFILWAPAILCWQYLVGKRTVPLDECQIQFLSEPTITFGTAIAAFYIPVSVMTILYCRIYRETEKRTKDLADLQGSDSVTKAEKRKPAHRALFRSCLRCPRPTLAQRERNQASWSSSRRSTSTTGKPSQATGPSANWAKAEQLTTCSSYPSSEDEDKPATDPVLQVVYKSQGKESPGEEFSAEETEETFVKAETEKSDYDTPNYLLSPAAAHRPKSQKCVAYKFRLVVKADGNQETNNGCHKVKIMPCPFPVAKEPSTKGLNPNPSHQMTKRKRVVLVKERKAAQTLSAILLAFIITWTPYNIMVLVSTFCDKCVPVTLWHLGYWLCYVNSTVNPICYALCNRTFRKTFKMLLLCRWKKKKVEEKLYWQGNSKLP
As to the kind of experiment: Cooperativity with NMS at Muscarinic acetylcholine receptor M5. In short, it runs like this:
(§2)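 Equilibrium ³H-NMS binding in CHO membranes expressing human m1–m5 receptors was measured with and without ACh, alone and with three agent concentrations. Data were converted to affinity ratios, meaning apparent primary-ligand affinity with agent divided by affinity without it.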

Test [3] deals with T2, Muscarinic acetylcholine receptor M5 (Homo sapiens). As to the kind of experiment: Cooperativity with acetylcholine at Muscarinic acetylcholine receptor M5. In outline: as §2
The target in test [4] is T3, Muscarinic acetylcholine receptor M1 (Homo sapiens) (UniProt P11229).
T3 sequence (whole entry): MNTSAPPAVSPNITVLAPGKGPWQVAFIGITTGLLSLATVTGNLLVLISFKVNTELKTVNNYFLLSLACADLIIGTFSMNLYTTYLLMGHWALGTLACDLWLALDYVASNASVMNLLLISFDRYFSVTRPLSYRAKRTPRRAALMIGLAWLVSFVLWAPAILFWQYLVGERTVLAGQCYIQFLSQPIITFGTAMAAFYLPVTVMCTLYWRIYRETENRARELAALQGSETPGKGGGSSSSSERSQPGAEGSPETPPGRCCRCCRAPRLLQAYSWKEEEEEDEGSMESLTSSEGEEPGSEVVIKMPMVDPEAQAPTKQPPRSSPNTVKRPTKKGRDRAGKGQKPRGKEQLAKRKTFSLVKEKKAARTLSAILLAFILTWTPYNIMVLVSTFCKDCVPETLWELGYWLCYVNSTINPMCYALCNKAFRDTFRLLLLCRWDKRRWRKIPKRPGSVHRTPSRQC
As to the kind of experiment: Cooperativity with NMS at human muscarinic acetylcholine receptor M1. In short, it runs like this:
as §2

In test [5] the target is T2, Muscarinic acetylcholine receptor M5 (Homo sapiens). In words: Binding affinity at the NMS liganded human muscarinic acetylcholine receptor M5 was estimated as log affinity (log1/M). In short, it runs like this: as §1
For test [6], the target named is Muscarinic acetylcholine receptor M3 (Homo sapiens) (UniProt P20309). As to the kind of experiment: Cooperativity with acetylcholine at human muscarinic acetylcholine receptor M3. In outline:
as §2

In test [7] the target is T4, Muscarinic acetylcholine receptor M2 (Homo sapiens) (UniProt P08172).
T4 sequence (whole entry): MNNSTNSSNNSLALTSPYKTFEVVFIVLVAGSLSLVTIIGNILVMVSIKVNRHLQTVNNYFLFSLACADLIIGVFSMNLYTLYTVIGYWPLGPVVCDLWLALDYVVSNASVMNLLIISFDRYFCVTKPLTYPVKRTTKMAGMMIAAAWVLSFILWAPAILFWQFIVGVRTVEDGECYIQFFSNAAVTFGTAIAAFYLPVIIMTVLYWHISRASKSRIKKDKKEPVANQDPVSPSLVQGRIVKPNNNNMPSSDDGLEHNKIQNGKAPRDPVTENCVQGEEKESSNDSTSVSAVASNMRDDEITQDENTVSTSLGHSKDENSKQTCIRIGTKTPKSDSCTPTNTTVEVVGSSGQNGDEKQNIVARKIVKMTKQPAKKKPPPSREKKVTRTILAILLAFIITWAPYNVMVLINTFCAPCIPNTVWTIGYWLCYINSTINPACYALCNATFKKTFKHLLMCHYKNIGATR
In words: Cooperativity with acetylcholine at human muscarinic acetylcholine receptor M2. In short, it runs like this: as §2

The target in test [8] is Muscarinic acetylcholine receptor M3 (Homo sapiens) (UniProt P20309). As to the kind of experiment: Binding affinity at the NMS liganded human muscarinic acetylcholine receptor M3 was estimated as log affinity (log1/M). In short, it runs like this:
as §1

The target is the same in test [9]. In words: Binding affinity at the unliganded human muscarinic acetylcholine receptor M3 was estimated as log affinity (log1/M). In short, it runs like this:
as §1

Test [10] concerns the target T4, Muscarinic acetylcholine receptor M2 (Homo sapiens). As to the kind of experiment: Binding affinity at the NMS liganded human muscarinic acetylcholine receptor M2 was estimated as log affinity (log1/M). In short, it runs like this:
as §1

The target of test [11] is T1, Muscarinic acetylcholine receptor M4 (Homo sapiens). As to the kind of experiment: Cooperativity with acetylcholine at human muscarinic acetylcholine receptor M4. In short, it runs like this: as §2
Test [12] deals with T4, Muscarinic acetylcholine receptor M2 (Homo sapiens). As to the kind of experiment: Binding affinity at the unliganded human muscarinic acetylcholine receptor M2 was estimated as log affinity (log1/M). In outline: as §1
For test [13], the target named is T3, Muscarinic acetylcholine receptor M1 (Homo sapiens). In words: Binding affinity at the unliganded human muscarinic acetylcholine receptor M1 was estimated as log affinity (log1/M). In short, it runs like this:
as §1

Test [14] shares this target. In words: Cooperativity with acetylcholine at human muscarinic acetylcholine receptor M1. In short, it runs like this:
as §2

Test [15] deals with Muscarinic acetylcholine receptor M3 (Homo sapiens) (UniProt P20309). As to the kind of experiment: Cooperativity with NMS at human muscarinic acetylcholine receptor M3. In short, it runs like this:
as §2

Test [16] deals with T1, Muscarinic acetylcholine receptor M4 (Homo sapiens). In words: Binding affinity at the unliganded human muscarinic acetylcholine receptor M4 was estimated as log affinity (log1/M). In short, it runs like this:
as §1

Test [17] deals with T4, Muscarinic acetylcholine receptor M2 (Homo sapiens). In words: Cooperativity with NMS at human muscarinic acetylcholine receptor M2. In short, it runs like this:
as §2

The target of test [18] is T2, Muscarinic acetylcholine receptor M5 (Homo sapiens). As to the kind of experiment: Binding affinity at the unliganded Muscarinic acetylcholine receptor M5 was estimated as log affinity (log1/M). In outline: as §1
The target of test [19] is T3, Muscarinic acetylcholine receptor M1 (Homo sapiens). As to the kind of experiment: Binding affinity at the NMS liganded human muscarinic acetylcholine receptor M1 was estimated as log affinity (log1/M). In short, it runs like this:
as §1

The target of test [20] is T1, Muscarinic acetylcholine receptor M4 (Homo sapiens). In words: Cooperativity with NMS at human muscarinic acetylcholine receptor M4. In outline: as §2

Chain of Muscarinic acetylcholine receptor M3 (Homo sapiens) (P20309 whole entry, looked up): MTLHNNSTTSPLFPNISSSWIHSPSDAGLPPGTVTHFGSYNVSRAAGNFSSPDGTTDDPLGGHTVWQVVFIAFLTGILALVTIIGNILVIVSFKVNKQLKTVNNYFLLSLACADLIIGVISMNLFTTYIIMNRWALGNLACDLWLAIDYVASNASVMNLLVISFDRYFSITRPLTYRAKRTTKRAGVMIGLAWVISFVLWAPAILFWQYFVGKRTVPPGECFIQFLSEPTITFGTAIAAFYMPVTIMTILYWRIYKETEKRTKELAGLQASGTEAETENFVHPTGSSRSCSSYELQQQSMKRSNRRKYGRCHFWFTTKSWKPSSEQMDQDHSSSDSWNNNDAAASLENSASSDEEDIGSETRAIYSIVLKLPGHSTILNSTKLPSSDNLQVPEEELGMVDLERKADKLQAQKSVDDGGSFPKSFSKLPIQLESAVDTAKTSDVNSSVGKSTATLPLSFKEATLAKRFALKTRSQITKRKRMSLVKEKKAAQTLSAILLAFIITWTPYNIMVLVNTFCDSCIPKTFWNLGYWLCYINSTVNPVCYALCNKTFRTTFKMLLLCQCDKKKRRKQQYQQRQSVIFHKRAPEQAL

As to `COc1cc2c(cc1OC)[C@@]13CC[N+]4([O-])CC5=CCO[C@H]6CC(=O)N2[C@H]1[C@H]6[C@H]5C[C@@H]34` (some centres undefined), the Affinity was 3.7 in test [1]; 2.7 in test [5]; 2.8 in [8]; 2.8 in test [9]; 3.3 in test [10]; 2.7 in test [12]. For the same compound, the Affinity in test [13] was 3.4; in test [16], 3.7; in test [18], 2.5; in test [19] it was 3.6. Besides, the Cooperativity in test [2] is 2; in test [3], 0.8; in [4] it was 2; in test [6], over 2; in [7] it was 0.8; in [11], 2. Also, the Cooperativity in [14] is 1.19; in [15] it was 1.19; in test [17] it was over 2; in test [20], 1.19.

For `COc1cc2c(cc1OC)[C@@]13CC[N+]4(C)CC5=CCO[C@H]6CC(=O)N2[C@H]1[C@H]6[C@H]5C[C@@H]34` (some centres undefined), the Affinity was 4.4 in test [1]; 2.9 in [5]; 3.6 in test [8]; 3.5 in [9]; 4.5 in [10]; 4 in [12]. Further, the Affinity is 4 in [13], 4.3 in test [16], 3.3 in test [18] and 4 in [19]. Besides, the Cooperativity in test [2] is 0.8; in test [3] it was under 0.2; in test [4], 1.19; in [6], 2; in test [7], 0.8; in test [11], 0.8. In addition, the Cooperativity was 0.8 in test [14], 1.19 in [15], over 2 in [17] and 1.19 in test [20].

Consider `COc1cc2c(cc1OC)[C@@]13CC[N+]4(N)CC5=CCO[C@H]6CC(=O)N2[C@H]1[C@H]6[C@H]5C[C@@H]34` (some centres undefined), for which the Affinity is 4.2 in test [1]; 3.3 in [5]; 3.9 in test [8]; 3.8 in [9]; 4.2 in [10]; under 4 in test [12]. Also, the Affinity in test [13] is 3.8; in [16], under 4; in test [18], 3.6; in [19] it was 3.8. Besides, the Cooperativity in [2] is 0.8; in test [3], 0.8; in [4], 1.19; in test [6] it was over 2; in test [7], 0.8; in [11] it was 0.8. Further, the Cooperativity in [14] turned out to be 0.8; in test [15], 1.19; in [17], 2; in test [20], 2.

Regarding `COc1cc2c(cc1OC)[C@@]13CC[N+]4(Cc5ccccc5)CC5=CCO[C@H]6CC(=O)N2[C@H]1[C@H]6[C@H]5C[C@@H]34` (some centres undefined), the Affinity was 4.5 in [1]; 3.7 in [5]; 3.8 in [8]; over 4 in test [9]; 4.8 in test [10]; 4.6 in [12]. The Affinity in [13] is under 4.6; in [16], 4.5; in [18], 3.7; in [19], 4.4. Moreover, the Cooperativity was 1.19 in test [2]; 0.8 in test [3]; 0.8 in test [4]; 2 in [6]; 0.8 in test [7]; 0.8 in test [11]. Further, the Cooperativity in [14] was 0.8; in test [15], 0.8; in [17], over 2; in test [20], 1.19.

In the case of `COc1cc2c(cc1OC)[C@@]13CCN4CC5=CCO[C@H]6CC(=O)N2[C@H]1[C@H]6[C@H]5C[C@H]43`, the Affinity in test [1] was 4.5; in test [5] it was 3.3; in test [8], 2.9; in test [9] it was 3.5; in test [10], 4.7; in [12], 4.5. Besides, the Affinity was 4.6 in [13], 4.8 in test [16], 4.3 in test [18] and 4.5 in [19]. Moreover, the Cooperativity in test [2] is under 0.2; in [3] it was under 0.2; in [4] it was 1.19; in test [6], 0.8; in [7] it was 0.8; in [11], 0.8. For the same compound, the Cooperativity came out at 2 in [14], 0.8 in [15], 2 in test [17] and 0.8 in test [20].

On to `C=CC[N+]12CC[C@@]34c5cc(OC)c(OC)cc5N5C(=O)C[C@@H]6OCC=C(C1)[C@H](C[C@@H]32)[C@@H]6[C@H]54` (some centres undefined), for which the Affinity in test [1] was 4.6; in test [8], 3.5; in test [9] it was 3.8; in [10], 4.7; in [12] it was 4.5; in [13], 4.4. Also, the figures for the Affinity in [16], in [18] and in [19] were 4.5, 3.8 and 4.2, respectively. Besides, the Cooperativity stood at 1.19 in test [2]; 0.8 in [3]; 0.8 in [4]; 2 in test [6]; 0.8 in [7]; 0.8 in [11]. For the same compound, the Cooperativity was 0.8 in test [14], 0.8 in [15], 2 in test [17] and 1.19 in [20].
